This passage reports inhibition results from ChEMBL document CHEMBL1165965, “Synthesis and structure-activity relationships of 1,2,3,4-tetrahydropyrido[2,3-b]pyrazines as potent and selective inhibitors of the anaplastic lymphoma kinase” (Bioorg Med Chem, 2010).

Assay [1] deals with Insulin receptor (Homo sapiens) (UniProt P06213). Kind of assay: Inhibition of INSR at 1 uM. Summed up:
(§1)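 Single-concentration screen on the Ambit KINOMEscan platform, run against a panel of 250–400 kinases. Per-kinase inhibition was also summarized as S(90), the fraction of kinases inhibited by more than 90%.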

Assay [2] concerns the target Tyrosine-protein kinase JAK2 (Homo sapiens) (UniProt O60674). Kind of assay: Inhibition of JAK2 JH1 catalytic domain at 1 uM. Summed up:
as §1

Assay [3] has as its target T1, Membrane-associated tyrosine- and threonine-specific cdc2-inhibitory kinase (Homo sapiens) (UniProt Q99640).
T1 sequence (whole entry): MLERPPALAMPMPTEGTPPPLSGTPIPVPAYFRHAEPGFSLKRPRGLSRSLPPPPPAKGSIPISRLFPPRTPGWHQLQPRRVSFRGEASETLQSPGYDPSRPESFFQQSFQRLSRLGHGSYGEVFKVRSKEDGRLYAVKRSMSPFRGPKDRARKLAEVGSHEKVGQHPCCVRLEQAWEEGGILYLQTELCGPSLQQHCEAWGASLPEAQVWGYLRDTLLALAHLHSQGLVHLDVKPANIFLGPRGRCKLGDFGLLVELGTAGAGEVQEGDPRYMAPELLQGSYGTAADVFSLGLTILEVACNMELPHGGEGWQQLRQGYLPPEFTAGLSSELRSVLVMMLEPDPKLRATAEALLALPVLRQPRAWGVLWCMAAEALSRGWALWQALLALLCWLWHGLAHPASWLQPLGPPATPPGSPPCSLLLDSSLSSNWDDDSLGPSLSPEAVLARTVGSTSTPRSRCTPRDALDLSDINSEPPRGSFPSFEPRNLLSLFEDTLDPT
The assay can be described thus: Inhibition of PKMYT1 at 1 uM.

The target in assay [4] is Serine/threonine-protein kinase SIK3 (Homo sapiens) (UniProt Q9Y2K2). The assay can be described thus: Inhibition of QSK at 1 uM.
Assay [5] concerns the target Serine/threonine-protein kinase RIO2 (Homo sapiens) (UniProt Q9BVS4). The assay can be described thus: Inhibition of RIOK2 at 1 uM.
Assay [6] addresses Receptor-interacting serine/threonine-protein kinase 2 (Homo sapiens) (UniProt O43353). The assay can be described thus: Inhibition of RIPK2 at 1 uM.
Assay [7] concerns the target Rho-associated protein kinase 2 (Homo sapiens) (UniProt O75116). The assay can be described thus: Inhibition of ROCK2 at 1 uM.
Assay [8] addresses Ribosomal protein S6 kinase alpha-1 (Homo sapiens) (UniProt Q15418). The assay can be described thus: Inhibition of RPS6KA1 N-terminal domain1 at 1 uM.
Assay [9] addresses T2, Serine/threonine-protein kinase TAO3 (Homo sapiens) (UniProt Q9H2K8).
T2 sequence (whole entry): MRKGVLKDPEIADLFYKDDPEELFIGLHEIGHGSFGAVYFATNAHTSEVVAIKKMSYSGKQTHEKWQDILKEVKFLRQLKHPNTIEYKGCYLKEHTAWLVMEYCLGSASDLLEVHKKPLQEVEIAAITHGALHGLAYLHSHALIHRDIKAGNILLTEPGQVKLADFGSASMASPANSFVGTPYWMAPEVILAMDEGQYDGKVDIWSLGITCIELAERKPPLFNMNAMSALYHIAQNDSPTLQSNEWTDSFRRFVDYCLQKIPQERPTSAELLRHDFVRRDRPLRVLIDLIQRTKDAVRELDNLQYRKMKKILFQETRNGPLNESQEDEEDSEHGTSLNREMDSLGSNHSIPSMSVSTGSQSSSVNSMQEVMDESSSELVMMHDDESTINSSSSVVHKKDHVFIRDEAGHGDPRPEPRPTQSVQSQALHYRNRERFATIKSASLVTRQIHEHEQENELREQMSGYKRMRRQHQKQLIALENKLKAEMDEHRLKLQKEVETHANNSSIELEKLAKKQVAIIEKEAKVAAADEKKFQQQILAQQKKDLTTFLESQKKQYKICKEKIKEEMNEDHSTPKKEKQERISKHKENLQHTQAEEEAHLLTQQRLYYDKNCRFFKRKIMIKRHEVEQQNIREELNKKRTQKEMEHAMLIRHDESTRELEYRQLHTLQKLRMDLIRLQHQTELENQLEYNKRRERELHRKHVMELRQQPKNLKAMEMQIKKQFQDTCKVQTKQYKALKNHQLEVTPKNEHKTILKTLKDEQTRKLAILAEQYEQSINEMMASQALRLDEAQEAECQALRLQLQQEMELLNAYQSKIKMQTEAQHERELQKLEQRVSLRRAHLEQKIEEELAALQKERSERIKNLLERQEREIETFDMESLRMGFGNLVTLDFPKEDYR
The assay can be described thus: Inhibition of TAOK3 at 1 uM.

Assay [10] concerns the target T3, Tyrosine-protein kinase TXK (Homo sapiens) (UniProt P42681).
T3 sequence (whole entry): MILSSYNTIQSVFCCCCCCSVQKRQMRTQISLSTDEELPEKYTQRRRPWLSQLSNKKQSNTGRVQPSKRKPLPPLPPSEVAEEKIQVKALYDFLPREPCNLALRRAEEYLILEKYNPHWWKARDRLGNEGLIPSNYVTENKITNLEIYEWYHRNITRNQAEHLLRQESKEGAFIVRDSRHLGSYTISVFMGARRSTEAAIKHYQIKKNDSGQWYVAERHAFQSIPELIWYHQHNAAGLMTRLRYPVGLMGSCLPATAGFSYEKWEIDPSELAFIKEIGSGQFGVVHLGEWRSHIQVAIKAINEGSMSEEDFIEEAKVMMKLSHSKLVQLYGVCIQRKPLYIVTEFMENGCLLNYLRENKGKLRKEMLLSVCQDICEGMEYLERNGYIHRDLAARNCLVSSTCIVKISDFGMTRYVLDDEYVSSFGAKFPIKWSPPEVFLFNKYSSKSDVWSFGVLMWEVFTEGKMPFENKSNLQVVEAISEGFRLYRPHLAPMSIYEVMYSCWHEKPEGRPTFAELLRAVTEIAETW
The assay can be described thus: Inhibition of TXK at 1 uM.

Assay [11] concerns the target AP2-associated protein kinase 1 (Homo sapiens) (UniProt Q2M2I8). The assay can be described thus: Inhibition of AAK1 at 1 uM. Summed up: (§2)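 Ambit KINOMEscan screen at a single concentration across a 250–400 kinase panel, recorded as percent inhibition. Selectivity was expressed as S(90), the fraction of kinases inhibited >90%.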
Assay [12] has as its target Bone morphogenetic protein receptor type-1A (Homo sapiens) (UniProt P36894). Kind of assay: Inhibition of BMPR1A at 1 uM. Summed up: as §2
Assay [13] addresses Fibroblast growth factor receptor 1 (Homo sapiens) (UniProt P11362). The assay can be described thus: Inhibition of FGFR1 at 1 uM. Summed up:
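Single-concentration screen using Ambit Bioscience KINOMEscan technology across a panel of 250–400 kinases. Per-kinase inhibition from this screen was summarized as S(90), the fraction of kinases inhibited by more than 90%.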

Chain of Insulin receptor (Homo sapiens) (P06213 28-758 limits assumed): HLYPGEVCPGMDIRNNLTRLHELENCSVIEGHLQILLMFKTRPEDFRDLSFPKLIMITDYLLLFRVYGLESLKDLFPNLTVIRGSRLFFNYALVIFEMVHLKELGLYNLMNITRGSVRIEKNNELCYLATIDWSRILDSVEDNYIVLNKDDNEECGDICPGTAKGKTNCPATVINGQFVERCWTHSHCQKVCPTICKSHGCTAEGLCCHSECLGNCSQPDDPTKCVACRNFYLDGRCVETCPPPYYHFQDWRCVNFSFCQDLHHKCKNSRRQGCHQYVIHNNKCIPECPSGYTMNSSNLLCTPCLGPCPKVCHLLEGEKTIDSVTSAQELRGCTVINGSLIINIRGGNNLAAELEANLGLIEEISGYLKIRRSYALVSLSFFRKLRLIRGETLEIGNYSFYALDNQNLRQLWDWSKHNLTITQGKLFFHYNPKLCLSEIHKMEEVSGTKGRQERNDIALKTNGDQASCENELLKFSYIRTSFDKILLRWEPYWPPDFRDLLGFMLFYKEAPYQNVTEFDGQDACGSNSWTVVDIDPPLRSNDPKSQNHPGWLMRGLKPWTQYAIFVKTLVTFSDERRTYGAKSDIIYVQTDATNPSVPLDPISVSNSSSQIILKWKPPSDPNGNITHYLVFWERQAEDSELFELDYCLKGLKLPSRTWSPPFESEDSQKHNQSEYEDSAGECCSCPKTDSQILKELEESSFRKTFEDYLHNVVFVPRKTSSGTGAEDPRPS
Chain of Insulin receptor (Homo sapiens) (P06213 763-1382 limits assumed): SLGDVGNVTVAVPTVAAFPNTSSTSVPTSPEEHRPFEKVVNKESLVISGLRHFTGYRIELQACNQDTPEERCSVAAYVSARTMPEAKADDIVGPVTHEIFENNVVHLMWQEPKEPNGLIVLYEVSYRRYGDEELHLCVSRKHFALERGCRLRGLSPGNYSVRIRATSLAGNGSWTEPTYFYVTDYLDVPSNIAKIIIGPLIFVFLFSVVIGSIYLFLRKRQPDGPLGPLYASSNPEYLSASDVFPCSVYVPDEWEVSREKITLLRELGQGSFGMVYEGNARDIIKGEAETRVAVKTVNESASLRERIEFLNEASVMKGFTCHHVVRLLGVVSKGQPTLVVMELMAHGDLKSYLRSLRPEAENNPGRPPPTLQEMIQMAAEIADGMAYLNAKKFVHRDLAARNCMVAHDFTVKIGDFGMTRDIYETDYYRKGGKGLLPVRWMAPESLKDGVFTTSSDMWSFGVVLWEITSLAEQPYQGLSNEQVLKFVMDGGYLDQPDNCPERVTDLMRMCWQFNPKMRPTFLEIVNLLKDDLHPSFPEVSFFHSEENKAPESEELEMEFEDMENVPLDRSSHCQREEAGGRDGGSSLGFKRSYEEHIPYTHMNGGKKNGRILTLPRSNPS
Chain of Ribosomal protein S6 kinase alpha-1 (Homo sapiens) (Q15418 whole entry, the tested form may be a part): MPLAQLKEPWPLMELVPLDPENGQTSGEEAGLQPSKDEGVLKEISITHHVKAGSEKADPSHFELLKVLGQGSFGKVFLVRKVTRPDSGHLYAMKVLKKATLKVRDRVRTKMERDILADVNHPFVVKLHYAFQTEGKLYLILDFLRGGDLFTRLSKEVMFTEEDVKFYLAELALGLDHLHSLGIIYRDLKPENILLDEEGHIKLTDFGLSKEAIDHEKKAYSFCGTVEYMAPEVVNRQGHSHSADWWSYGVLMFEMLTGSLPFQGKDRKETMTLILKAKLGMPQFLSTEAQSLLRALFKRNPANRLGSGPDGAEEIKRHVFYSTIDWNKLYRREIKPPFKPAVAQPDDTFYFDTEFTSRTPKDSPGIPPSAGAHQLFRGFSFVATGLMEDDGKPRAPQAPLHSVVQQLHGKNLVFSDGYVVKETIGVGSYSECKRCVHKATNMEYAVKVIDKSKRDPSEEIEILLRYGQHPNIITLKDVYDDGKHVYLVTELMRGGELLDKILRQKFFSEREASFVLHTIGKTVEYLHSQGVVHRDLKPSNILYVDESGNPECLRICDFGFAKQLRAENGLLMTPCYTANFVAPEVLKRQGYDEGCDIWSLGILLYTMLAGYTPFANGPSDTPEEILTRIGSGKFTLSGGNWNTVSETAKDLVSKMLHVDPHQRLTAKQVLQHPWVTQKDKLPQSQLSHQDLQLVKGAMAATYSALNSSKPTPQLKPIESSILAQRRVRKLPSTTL
Chain of AP2-associated protein kinase 1 (Homo sapiens) (Q2M2I8 whole entry, looked up): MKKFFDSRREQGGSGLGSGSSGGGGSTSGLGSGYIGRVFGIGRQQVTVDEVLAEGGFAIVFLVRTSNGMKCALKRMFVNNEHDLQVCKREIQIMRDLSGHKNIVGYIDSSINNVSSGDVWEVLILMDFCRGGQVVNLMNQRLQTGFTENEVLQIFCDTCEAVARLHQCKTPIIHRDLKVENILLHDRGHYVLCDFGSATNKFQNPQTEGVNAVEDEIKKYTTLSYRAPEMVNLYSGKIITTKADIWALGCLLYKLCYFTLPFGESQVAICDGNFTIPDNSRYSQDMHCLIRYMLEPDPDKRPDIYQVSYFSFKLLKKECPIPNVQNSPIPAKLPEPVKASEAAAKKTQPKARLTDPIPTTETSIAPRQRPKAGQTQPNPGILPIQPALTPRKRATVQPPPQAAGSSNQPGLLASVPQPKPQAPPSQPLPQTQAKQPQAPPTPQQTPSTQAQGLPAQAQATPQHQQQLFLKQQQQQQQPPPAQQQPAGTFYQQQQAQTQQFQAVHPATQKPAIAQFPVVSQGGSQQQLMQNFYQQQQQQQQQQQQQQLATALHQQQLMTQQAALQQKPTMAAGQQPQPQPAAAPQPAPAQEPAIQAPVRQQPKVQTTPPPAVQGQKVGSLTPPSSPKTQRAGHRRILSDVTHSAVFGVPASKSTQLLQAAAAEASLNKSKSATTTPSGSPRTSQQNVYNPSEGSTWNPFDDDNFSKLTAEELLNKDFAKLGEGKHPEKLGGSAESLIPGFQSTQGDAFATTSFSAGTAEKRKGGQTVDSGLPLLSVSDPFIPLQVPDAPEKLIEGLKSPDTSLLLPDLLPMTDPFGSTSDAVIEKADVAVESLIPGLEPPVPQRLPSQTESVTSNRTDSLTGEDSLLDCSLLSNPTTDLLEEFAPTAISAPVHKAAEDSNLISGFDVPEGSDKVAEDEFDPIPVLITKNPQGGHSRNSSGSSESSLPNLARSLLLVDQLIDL
Chain of Serine/threonine-protein kinase RIO2 (Homo sapiens) (Q9BVS4 whole entry, looked up): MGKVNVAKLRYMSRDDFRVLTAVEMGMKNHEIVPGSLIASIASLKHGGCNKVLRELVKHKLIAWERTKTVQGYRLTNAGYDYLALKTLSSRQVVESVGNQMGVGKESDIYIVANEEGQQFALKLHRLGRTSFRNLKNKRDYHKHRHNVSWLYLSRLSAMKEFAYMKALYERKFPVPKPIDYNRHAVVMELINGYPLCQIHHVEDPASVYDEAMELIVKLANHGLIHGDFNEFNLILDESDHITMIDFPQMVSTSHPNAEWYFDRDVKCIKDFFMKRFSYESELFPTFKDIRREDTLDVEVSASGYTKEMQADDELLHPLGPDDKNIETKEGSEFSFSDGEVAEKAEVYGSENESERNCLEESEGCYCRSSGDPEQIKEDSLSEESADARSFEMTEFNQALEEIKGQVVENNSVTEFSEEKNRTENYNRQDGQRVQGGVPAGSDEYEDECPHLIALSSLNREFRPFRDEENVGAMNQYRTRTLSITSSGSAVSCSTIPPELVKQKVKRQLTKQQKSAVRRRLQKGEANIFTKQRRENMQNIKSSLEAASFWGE
Chain of Fibroblast growth factor receptor 1 (Homo sapiens) (P11362 22-822 limits assumed): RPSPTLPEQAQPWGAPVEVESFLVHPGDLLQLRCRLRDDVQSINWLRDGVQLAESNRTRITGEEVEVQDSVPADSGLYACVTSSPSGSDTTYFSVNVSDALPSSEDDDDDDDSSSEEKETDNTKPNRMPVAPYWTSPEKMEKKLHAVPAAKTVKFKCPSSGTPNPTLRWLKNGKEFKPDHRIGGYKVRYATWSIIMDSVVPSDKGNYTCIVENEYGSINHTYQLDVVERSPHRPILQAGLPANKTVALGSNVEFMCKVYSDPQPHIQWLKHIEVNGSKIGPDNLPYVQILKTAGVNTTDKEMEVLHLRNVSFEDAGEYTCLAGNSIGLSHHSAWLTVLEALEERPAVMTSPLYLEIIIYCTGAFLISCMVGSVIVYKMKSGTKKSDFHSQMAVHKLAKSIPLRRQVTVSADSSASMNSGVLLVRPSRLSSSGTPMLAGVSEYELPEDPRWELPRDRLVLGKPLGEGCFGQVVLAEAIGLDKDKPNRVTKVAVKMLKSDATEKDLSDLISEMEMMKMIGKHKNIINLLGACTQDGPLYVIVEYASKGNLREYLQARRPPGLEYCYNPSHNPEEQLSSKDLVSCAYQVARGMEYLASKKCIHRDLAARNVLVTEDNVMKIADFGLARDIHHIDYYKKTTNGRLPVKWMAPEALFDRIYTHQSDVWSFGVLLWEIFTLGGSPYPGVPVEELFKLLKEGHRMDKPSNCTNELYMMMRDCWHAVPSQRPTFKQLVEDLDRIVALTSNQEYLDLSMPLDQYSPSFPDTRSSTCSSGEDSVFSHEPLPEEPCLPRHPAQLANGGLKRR
Chain of Receptor-interacting serine/threonine-protein kinase 2 (Homo sapiens) (O43353 whole entry): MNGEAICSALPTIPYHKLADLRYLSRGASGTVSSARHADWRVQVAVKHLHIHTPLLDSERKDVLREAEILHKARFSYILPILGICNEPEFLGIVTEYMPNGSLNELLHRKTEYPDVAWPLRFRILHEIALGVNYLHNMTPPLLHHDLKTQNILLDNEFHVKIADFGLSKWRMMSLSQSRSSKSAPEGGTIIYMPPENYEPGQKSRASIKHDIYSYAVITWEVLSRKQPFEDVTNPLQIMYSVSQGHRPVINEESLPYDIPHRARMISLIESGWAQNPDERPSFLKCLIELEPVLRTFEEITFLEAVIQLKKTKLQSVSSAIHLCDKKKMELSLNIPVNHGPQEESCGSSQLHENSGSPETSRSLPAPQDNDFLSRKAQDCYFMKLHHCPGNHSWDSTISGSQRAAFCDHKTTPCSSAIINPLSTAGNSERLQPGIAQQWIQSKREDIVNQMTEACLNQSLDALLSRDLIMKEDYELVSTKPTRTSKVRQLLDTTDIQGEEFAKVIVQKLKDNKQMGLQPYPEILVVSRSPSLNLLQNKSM

`FC(F)(F)c1ccc(Cl)cc1CN1CCNc2ncc(-c3ccnc(N4CCNCC4)c3)cc21`: the inhibition (in general, the share of the control response that was lost under treatment) is below 50% in assay [1]; 97% in [2]; below 50% in assay [3]; below 50% in [4]; below 50% in assay [5]; below 50% in assay [6]. Further, the inhibition was 76% in [7]; below 50% in assay [8]; below 50% in [9]; below 50% in assay [10]; below 50% in assay [11]; below 50% in assay [12]. The molecule also gave an inhibition in assay [13] below 50%.

Regarding `CN1CCN(c2ccc(-c3cnc4c(c3)N(Cc3cc(F)ccc3F)CCN4)cn2)CC1`, the inhibition in assay [1] is below 50%; in assay [2], 94.7%; in assay [3] it was below 50%; in assay [4], below 50%; in [5], below 50%; in assay [6], below 50%. Also, the inhibition in [7], in assay [8], in [9], in assay [10], in assay [11] and in assay [12] was below 50% throughout. The inhibition in assay [13] is below 50%.

Take `CN1CCN(c2ccc(-c3cnc4c(c3)N(Cc3cc(Cl)ccc3Cl)CCN4)cn2)CC1`: the inhibition in assay [1] is below 50%; in assay [2] it was 95%; in [3], below 50%; in assay [4], below 50%; in [5] it was below 50%; in [6], below 50%. Besides, the inhibition in [7], in [8], in assay [9], in [10], in assay [11] and in assay [12] was below 50% each time. In assay [13], this molecule had an inhibition below 50%.

For the molecule `O=C(O)c1ccc(-c2cnc3c(c2)N(Cc2cc(Cl)ccc2C(F)(F)F)CCN3)cc1`, the inhibition is below 50% in assay [1]; 95.1% in assay [2]; below 50% in assay [3]; below 50% in [6]; below 50% in assay [8]; below 50% in assay [10]. Further, the inhibition in assay [11], in assay [12] and in assay [13] was below 50% throughout.

In the case of `CN1CCN(c2ccc(-c3cnc4c(c3)N(Cc3cc(Cl)ccc3C(F)(F)F)CCN4)cn2)CC1`, the inhibition in assay [1] is below 50%; in assay [2], 94%; in assay [3] it was below 50%; in [4] it was below 50%; in [5] it was below 50%; in [6] it was below 50%. Further, the inhibition in assay [7], in assay [8], in [9], in assay [10], in assay [11] and in assay [12] was below 50% each time. Further, the inhibition in assay [13] is below 50%.

For the molecule `COC1CCN(C(=O)c2ccc(-c3cnc4c(c3)N(Cc3cc(Cl)ccc3C(F)(F)F)CCN4)cc2)CC1`, the inhibition in assay [1], in assay [3], in assay [6], in assay [8], in assay [10] and in assay [11] was below 50% throughout. Moreover, the inhibition in [12] and in [13] was below 50% throughout.

As for `O=C(c1ccc(-c2cnc3c(c2)N(Cc2cc(Cl)ccc2C(F)(F)F)CCN3)cc1)N1CCC(N2CCCC2)CC1`, the inhibition in assay [1] was below 50%; in assay [2], 99.5%; in [3], below 50%; in assay [6], below 50%; in assay [8] it was below 50%; in assay [10], below 50%. The inhibition in assay [11], in assay [12] and in [13] was below 50% each time.

Consider `CN1CCN(c2ccc(-c3cnc4c(c3)N(Cc3c(F)ccc(F)c3Cl)CCN4)cn2)CC1`, for which the inhibition is below 50% in assay [1]; 77% in assay [2]; below 50% in assay [3]; below 50% in assay [4]; below 50% in [5]; below 50% in assay [6]. The inhibition in assay [7], in assay [8], in [9], in [10], in [11] and in [12] was below 50% in each case. The molecule also yielded an inhibition in [13] below 50%.

As for `O=C(c1ccc(-c2cnc3c(c2)N(Cc2cc(Cl)ccc2C(F)(F)F)CCN3)cc1)N1CCCCC1`, the inhibition is below 50% in [1]; 96.3% in assay [2]; below 50% in [3]; below 50% in assay [6]; below 50% in [8]; below 50% in [10]. The inhibition in [11], in [12] and in assay [13] was below 50% in each case.

As for `CC(=O)N1CCN(c2cc(-c3cnc4c(c3)N(Cc3cc(Cl)ccc3C(F)(F)F)CCN4)ccn2)CC1`, the inhibition is below 50% in assay [1]; 96% in [2]; below 50% in assay [3]; below 50% in assay [4]; below 50% in [5]; below 50% in [6]. The inhibition in assay [7], in [8], in [9], in [10], in assay [11] and in [12] was below 50% throughout. For the same molecule, the inhibition in assay [13] is below 50%.
